In ChEMBL document CHEMBL1811885, “Antiplasmodial sesquiterpene alkaloids from the roots of Maytenus mekongensis” (J Nat Prod, 2011):
In brackets after ≈: the same amount, converted by molar mass. Activity calls are given as the source filed them. The rule behind the calls is not given here.

Experiments:
Plasmodium falciparum = assay: Antiplasmodial activity against multi drug-resistant Plasmodium falciparum K1 infected in human type A+ erythrocytes assessed as inhibition of [G-3H]hypoxanthine incorporation after 42 hrs by scintillation counting; assay type: functional, organism-based; settings: for IC50: K1, 42 h
KB = assay: Cytotoxicity against human KB cells by SRB assay; assay type: functional, cell-based
How it was run: (§1)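 Colorimetric growth assay following the Skehan method, run on three human lines: KB (oral epidermal carcinoma), MCF7 (breast adenocarcinoma) and NCI-H187 (small cell lung).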

NCI-H187 = assay: Cytotoxicity against human NCI-H187 cells by SRB assay; assay type: functional, cell-based; how it was run: as §1
MCF7 = assay: Cytotoxicity against human MCF7 cells by SRB assay; assay type: functional, cell-based; how it was run: as §1

Row | SMILES | IC50 (Plasmodium falciparum) [µM] | IC50 (KB) [µg/mL] | Activity (NCI-H187) | Activity (MCF7) | Activity (Plasmodium falciparum)
1 | CC(=O)OC[C@@]12[C@H](OC(C)=O)[C@H](OC(C)=O)[C@@H]3[C@@H](OC(=O)c4ccccc4)[C@@]14O[C@@]3(C)COC(=O)c1cccnc1CC[C@H](C)C(=O)O[C@@H]([C@H](OC(C)=O)[C@@H]2OC(=O)c1ccccc1)[C@]4(C)O | 2.5 | – | – | – | –
2 | CC(=O)OC[C@@]12[C@H](OC(C)=O)[C@H](OC(C)=O)[C@@H]3[C@@H](OC(=O)c4ccccc4)[C@@]14O[C@@]3(C)COC(=O)c1cccnc1CC[C@](C)(OC(C)=O)C(=O)O[C@@H]([C@H](OC(C)=O)[C@@H]2OC(C)=O)[C@]4(C)O [MEKONGENSINE] | 3.1 | 28.2 (≈ 30.5 µM) | inactive | inactive | –
3 | CC(=O)OC[C@]12[C@H](OC(C)=O)[C@H](OC(C)=O)[C@@H]3[C@@H](OC(C)=O)[C@@]14O[C@@]3(C)COC(=O)c1cccnc1C(C)C(C)C(=O)O[C@@H]([C@H](OC(C)=O)[C@@H]2OC(=O)c1ccccc1)[C@]4(C)O (some centres undefined) | – | – | – | – | inactive
4 | CC(=O)OC[C@@]12[C@H](OC(C)=O)[C@H](OC(C)=O)[C@@H]3[C@@H](OC(=O)c4ccccc4)[C@@]14O[C@@]3(C)COC(=O)c1cccnc1CC[C@H](C)C(=O)O[C@@H]([C@H](OC(C)=O)[C@@H]2OC(C)=O)[C@]4(C)O | 3.1 | 46.7 (≈ 53.8 µM) | inactive | inactive | –
5 | CC(=O)OC[C@]12[C@H](OC(C)=O)[C@H](OC(C)=O)[C@@H]3[C@@H](OC(C)=O)[C@@]14O[C@@]3(C)COC(=O)c1cccnc1C(C)C(C)C(=O)O[C@@H]([C@H](OC(C)=O)[C@@H]2OC(C)=O)[C@]4(C)O (some centres undefined) | – | – | – | – | inactive
6 | CC(=O)OC[C@@]12[C@H](OC(C)=O)[C@@H](OC(C)=O)[C@@H]3[C@@H](OC(=O)c4ccccc4)[C@@]14O[C@@]3(C)COC(=O)c1cccnc1CC[C@](C)(OC(C)=O)C(=O)O[C@@H]([C@H](OC(C)=O)[C@@H]2OC(C)=O)[C@]4(C)O | 3.9 | – | – | – | –
7 | CC(=O)OC[C@@]12[C@H](OC(C)=O)[C@@H](OC(C)=O)[C@@H]3[C@@H](OC(C)=O)[C@@]14O[C@@]3(C)COC(=O)c1cccnc1[C@@H](C)[C@H](C)C(=O)O[C@@H]([C@H](OC(C)=O)[C@@H]2OC(=O)c1ccccc1)[C@]4(C)O | – | – | – | – | inactive
8 | CC(=O)OC[C@@]12[C@H](OC(C)=O)[C@H](OC(C)=O)[C@@H]3[C@@H](OC(=O)c4ccccc4)[C@@]14O[C@@]3(C)COC(=O)c1cccnc1CC[C@](C)(OC(C)=O)C(=O)O[C@@H]([C@H](OC(C)=O)[C@@H]2OC(=O)c1ccccc1)[C@]4(C)O | 3.5 | – | – | – | –
